Reference: ChEMBL document CHEMBL4266033, “Neolymphostin A Is a Covalent Phosphoinositide 3-Kinase (PI3K)/Mammalian Target of Rapamycin (mTOR) Dual Inhibitor That Employs an Unusual Electrophilic Vinylogous Ester” (J Med Chem, 2018)
Calls of active or inactive are those of the source. No cut-off for these calls is given here.

Key:
[1] = biological target: T1, Serine/threonine-protein kinase PLK4 (Homo sapiens) (UniProt O00444); assay: Binding affinity to human PLK4 at 1 uM after 1 hr by KINOMEscan assay
T1 sequence (whole entry): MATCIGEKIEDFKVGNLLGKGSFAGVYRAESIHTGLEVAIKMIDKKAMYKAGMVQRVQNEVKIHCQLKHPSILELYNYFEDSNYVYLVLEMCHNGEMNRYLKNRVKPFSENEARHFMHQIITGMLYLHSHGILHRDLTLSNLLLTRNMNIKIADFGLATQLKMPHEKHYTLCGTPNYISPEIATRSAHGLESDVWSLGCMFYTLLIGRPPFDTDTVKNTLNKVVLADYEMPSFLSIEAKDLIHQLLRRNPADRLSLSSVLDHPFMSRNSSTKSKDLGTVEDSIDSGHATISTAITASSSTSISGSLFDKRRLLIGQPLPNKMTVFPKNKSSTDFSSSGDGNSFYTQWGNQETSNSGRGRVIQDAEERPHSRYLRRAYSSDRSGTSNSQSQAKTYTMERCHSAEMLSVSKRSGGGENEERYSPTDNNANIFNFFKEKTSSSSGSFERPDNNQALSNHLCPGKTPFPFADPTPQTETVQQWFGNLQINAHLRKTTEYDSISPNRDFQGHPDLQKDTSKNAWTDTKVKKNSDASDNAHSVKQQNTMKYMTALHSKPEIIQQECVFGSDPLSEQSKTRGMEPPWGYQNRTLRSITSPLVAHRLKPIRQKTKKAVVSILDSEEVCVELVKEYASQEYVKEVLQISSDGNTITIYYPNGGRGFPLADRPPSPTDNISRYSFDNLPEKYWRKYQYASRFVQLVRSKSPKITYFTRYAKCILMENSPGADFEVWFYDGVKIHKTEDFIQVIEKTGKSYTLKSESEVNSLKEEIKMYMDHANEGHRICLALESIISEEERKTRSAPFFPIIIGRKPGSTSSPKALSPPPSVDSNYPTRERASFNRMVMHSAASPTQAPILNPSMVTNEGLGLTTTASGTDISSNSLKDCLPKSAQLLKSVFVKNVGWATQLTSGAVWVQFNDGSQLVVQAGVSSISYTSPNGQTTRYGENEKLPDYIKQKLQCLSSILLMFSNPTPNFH

[2] = Inhibition of PI3K in human HeLa cells assessed as reduction in EGF-stimulated AKT phosphorylation at S473 preincubated for 10 mins followed by EGF stimulation measured after 5 mins by Western blot analysis; assay type: cell-based
Method in brief: (§1)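 HeLa cells were serum-starved overnight, pretreated with compound for 10 min, then stimulated with 10 ng mL-1 EGF for 5 min. Lysis was in boiling SDS sample buffer, with protein quantified at 660 nm. Equal protein was resolved by SDS-PAGE and Western blotted for pEGFR Tyr1068, pAKT Ser473/Thr308, and pERK1/2 Thr202/Tyr204 with total proteins and GAPDH, detected by ECL.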

[3] = biological target: Phosphatidylinositol 4,5-bisphosphate 3-kinase catalytic subunit gamma isoform (Homo sapiens, UniProt P48736); assay: Binding affinity to human PI3Kgamma diluted 30 fold and equilibrate for 6 hrs by scan-kinetic platform assay
Method in brief: (§2)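 scanKINETIC format on PI3Kα and PI3Kγ. […] Arm C: equilibrated 1 h. Arm B: equilibrated 1 h, diluted 30-fold, then re-equilibrated. Arm D: diluted immediately, then equilibrated. Kd compared with and without the dilution step to judge reversibility.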

[4] = biological target: T2, Phosphatidylinositol 4,5-bisphosphate 3-kinase catalytic subunit alpha isoform (Homo sapiens, UniProt P42336); assay: Binding affinity to human PI3Kalpha equilibrate for 1 hr followed by 30 fold dilution and re-equilibrate for 5 hrs by scan-kinetic platform assay; method in brief: as §2
[5] = biological target: T3, Phosphatidylinositol 4,5-bisphosphate 3-kinase catalytic subunit delta isoform (Homo sapiens, UniProt O00329); assay: Binding affinity to human PI3Kdelta after 1 hr by KINOMEscan assay
T3 sequence (O00329 whole entry): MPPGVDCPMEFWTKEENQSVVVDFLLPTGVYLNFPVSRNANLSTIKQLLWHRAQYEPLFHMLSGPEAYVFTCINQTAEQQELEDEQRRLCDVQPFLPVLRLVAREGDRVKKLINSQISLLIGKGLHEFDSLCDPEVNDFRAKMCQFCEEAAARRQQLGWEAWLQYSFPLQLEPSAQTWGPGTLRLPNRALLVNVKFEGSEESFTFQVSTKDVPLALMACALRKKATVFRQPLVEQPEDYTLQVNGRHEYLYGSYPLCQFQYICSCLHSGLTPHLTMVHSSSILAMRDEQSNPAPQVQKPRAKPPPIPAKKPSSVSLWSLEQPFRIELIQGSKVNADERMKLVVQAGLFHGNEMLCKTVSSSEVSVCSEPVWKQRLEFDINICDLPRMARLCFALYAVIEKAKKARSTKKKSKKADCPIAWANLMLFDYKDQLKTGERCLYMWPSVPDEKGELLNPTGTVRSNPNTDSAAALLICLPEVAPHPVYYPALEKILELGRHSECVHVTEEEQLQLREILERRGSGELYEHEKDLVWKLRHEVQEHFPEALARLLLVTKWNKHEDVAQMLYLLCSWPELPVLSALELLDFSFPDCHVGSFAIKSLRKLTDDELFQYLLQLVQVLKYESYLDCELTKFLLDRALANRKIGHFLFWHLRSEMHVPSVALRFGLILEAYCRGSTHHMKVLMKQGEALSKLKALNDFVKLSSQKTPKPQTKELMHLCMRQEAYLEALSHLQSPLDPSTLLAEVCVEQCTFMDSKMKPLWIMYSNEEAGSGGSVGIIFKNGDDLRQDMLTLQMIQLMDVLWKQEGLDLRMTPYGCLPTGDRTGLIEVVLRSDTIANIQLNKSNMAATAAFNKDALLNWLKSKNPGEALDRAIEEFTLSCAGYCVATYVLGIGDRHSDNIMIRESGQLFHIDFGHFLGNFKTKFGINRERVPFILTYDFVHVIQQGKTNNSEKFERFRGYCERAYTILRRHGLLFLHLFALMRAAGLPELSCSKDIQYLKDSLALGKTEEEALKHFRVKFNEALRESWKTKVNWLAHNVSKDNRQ

[6] = biological target: Mitogen-activated protein kinase 10 (Homo sapiens) (UniProt P53779); assay: Binding affinity to human JNK3 at 1 uM after 1 hr by KINOMEscan assay
[7] = biological target: Aurora kinase B (Homo sapiens) (UniProt Q96GD4); assay: Binding affinity to human AURKB at 1 uM after 1 hr by KINOMEscan assay
Method in brief: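 KINOMEscan competition binding profiling across 97 kinases. Affinity expressed as percent of control.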

[8] = tested on: Panel NCI-60 (60 carcinoma cell lines); assay: Growth inhibition of human NCI60 cells after 48 hrs by sulforhodamine B assay; assay type: functional
Method in brief: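 NCI 60-cell line panel (leukemia, NSCLC, colon, CNS, melanoma, ovarian, renal, prostate, breast). 5-point dose-response curves with top concentration 50 µM. GI50, TGI and LC50 were calculated from the curves.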

[9] = biological target: T2, Phosphatidylinositol 4,5-bisphosphate 3-kinase catalytic subunit alpha isoform; assay: Binding affinity to human PI3Kalpha after 1 hr by KINOMEscan assay
[10] = Inhibition of PI3K in human HeLa cells assessed as reduction in EGF-stimulated AKT phosphorylation at T308 preincubated for 10 mins followed by EGF stimulation measured after 5 mins by Western blot analysis; assay type: cell-based; method in brief: as §1

T2 sequence (P42336 whole entry, canonical isoform): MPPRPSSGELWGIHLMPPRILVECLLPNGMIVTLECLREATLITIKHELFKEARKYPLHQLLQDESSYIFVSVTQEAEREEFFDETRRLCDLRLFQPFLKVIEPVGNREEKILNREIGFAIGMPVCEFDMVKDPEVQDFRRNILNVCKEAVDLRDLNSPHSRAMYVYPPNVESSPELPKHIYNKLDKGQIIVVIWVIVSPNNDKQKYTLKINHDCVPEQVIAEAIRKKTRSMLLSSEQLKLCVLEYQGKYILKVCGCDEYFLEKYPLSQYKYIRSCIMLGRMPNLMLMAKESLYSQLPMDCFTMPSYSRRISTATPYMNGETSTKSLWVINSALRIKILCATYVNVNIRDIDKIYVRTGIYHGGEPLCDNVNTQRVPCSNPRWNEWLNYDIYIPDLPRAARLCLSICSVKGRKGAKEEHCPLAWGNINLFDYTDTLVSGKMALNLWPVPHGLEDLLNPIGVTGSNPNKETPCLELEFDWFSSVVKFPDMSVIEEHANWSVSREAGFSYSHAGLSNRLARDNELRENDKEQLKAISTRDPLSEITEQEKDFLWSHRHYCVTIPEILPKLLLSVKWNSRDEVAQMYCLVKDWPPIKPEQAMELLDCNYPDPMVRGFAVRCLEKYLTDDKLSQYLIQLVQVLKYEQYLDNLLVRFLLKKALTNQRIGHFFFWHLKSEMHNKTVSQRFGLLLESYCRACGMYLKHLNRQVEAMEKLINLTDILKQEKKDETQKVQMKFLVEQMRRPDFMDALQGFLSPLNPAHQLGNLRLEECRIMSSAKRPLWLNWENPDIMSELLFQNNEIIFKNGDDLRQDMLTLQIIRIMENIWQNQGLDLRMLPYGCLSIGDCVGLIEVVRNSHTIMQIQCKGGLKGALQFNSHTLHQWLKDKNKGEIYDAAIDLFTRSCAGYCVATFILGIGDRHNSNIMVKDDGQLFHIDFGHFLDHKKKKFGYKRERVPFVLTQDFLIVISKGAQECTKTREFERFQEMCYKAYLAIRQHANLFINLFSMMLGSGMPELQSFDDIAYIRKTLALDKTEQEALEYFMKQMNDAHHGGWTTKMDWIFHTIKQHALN
Mitogen-activated protein kinase 10 (Homo sapiens), sequence (P53779 whole entry): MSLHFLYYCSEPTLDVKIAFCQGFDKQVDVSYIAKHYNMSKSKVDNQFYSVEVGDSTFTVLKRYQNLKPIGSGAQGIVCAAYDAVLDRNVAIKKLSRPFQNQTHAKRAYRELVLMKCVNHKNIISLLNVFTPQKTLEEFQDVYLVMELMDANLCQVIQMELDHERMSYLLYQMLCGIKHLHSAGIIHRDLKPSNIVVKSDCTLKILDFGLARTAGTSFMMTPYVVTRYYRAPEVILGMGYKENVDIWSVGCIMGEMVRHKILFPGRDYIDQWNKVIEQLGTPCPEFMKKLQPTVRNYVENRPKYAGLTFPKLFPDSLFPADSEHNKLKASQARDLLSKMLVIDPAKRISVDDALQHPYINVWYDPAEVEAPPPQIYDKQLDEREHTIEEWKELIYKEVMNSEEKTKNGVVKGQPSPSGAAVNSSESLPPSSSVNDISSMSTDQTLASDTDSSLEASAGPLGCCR
Phosphatidylinositol 4,5-bisphosphate 3-kinase catalytic subunit gamma isoform, sequence (P48736 whole entry, canonical isoform): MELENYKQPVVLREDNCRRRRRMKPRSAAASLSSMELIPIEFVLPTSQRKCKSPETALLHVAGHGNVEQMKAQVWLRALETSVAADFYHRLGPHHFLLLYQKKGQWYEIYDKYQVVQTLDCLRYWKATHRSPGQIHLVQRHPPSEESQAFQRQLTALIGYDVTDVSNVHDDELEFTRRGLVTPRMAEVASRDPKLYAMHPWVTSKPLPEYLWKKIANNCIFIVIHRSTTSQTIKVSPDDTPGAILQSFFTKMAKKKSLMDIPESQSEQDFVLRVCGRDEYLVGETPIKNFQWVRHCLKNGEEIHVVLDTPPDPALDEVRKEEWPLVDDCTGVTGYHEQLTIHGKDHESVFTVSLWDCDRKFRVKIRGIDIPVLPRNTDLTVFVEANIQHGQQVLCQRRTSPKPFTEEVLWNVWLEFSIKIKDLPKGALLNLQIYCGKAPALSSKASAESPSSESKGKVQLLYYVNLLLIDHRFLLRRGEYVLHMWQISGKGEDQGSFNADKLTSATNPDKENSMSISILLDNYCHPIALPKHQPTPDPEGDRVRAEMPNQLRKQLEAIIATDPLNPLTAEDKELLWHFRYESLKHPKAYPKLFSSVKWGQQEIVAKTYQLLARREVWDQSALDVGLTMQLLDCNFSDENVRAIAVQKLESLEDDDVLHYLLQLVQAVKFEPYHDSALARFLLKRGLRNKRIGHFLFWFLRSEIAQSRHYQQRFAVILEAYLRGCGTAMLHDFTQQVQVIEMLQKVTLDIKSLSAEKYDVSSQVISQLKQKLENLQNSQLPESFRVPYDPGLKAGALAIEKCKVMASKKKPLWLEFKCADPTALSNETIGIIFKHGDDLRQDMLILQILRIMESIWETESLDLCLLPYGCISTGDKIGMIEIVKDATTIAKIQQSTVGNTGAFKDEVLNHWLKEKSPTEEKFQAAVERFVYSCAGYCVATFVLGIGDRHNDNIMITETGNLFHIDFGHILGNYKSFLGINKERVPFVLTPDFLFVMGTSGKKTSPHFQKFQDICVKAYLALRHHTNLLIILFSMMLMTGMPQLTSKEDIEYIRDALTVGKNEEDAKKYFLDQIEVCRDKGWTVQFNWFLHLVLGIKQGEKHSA
Aurora kinase B (Homo sapiens), sequence (Q96GD4 whole entry): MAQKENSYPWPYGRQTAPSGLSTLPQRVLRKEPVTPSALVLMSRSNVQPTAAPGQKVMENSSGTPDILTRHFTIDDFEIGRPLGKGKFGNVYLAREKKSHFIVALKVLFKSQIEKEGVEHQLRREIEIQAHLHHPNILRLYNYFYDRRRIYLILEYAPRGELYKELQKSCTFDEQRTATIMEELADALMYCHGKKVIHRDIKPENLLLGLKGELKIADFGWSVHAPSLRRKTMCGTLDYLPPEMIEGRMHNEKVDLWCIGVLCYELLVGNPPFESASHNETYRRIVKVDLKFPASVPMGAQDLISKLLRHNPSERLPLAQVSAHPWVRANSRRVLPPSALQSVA

Activity [1]: Active | IC50 [2]: 3 nM | Kd [3]: 80 to 100 nM | Kd [4]: 0.56 to 0.72 nM | Kd [5]: 4.9 nM | Activity [6]: Active | Activity [7]: Active | Kd [9]: 0.88 nM | IC50 [10]: 3 nM
Compound: CO/C=C/C(=O)c1cc2c3c(c(N)cc(NC(=O)C(C)C)c3n1)N=C2
GI50 [8]: 6 to 840 nM
